Assay [1] is described as follows: Cytotoxicity against mouse NIH/3T3 cells after 72 hrs by MTT assay. The format is cell-based, NIH3T3.
The subject of a further assay is MIA PaCa-2. Put plainly: Cytotoxicity against human MIAPaCa2 cells after 72 hrs by MTT assay. The format is functional, cell-based. Particulars: MIA PaCa-2, 72 h; call rule not given here.
A further assay relates to DU-145. The assay can be described thus: Cytotoxicity against human DU145 cells after 72 hrs by MTT assay. The assay is classed as functional, cell-based. Particulars: DU-145, 72 h.
The next assay relates to PA-1. The assay can be described thus: Cytotoxicity against human PA1 cells after 72 hrs by MTT assay. The format is functional, cell-based. Particulars: PA-1, 72 h.
For a further assay, the system named is HBL-100. Put plainly: Cytotoxicity against human HBL100 cells after 72 hrs by MTT assay. The format is functional, cell-based. Particulars: HBL-100, 72 h.
The test system of the next assay is SW-620. Put plainly: Cytotoxicity against human SW620 cells after 72 hrs by MTT assay. The format is functional, cell-based. Particulars: SW-620, 72 h.
For another assay, the system named is ECV-304. The assay can be described thus: Cytotoxicity against human ECV304 cells after 72 hrs by MTT assay. The assay is classed as functional, cell-based.
The next assay deals with K562. Put plainly: Cytotoxicity against human K562 cells after 72 hrs by MTT assay. The format is functional, cell-based. Particulars: K562, 72 h.
Assay [2] can be described thus: Antiinflammatory activity in C57BL/6 mouse DC assessed as inhibition of LPS-induced IL-6 production at 0.1 ug/ml after 24 hrs by ELISA. The assay is classed as functional. In short, it runs like this: (§1)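 Dendritic cells grown from femoral bone marrow of 8–12-week-old C57BL/6 mice in RPMI-1640 with 10% FBS and 20 ng/ml rmGM-CSF at 37 °C, 5% CO2. Day-6 immature DCs were stimulated with 10 ng/ml LPS plus compound for 24 h. Supernatant cytokine/chemokine measured by ELISA (pg/ml); % change = (B−A)/A×100, versus LPS-stimulated DCs alone.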

A further assay relates to A549. Put plainly: Cytotoxicity against human A549 cells after 72 hrs by MTT assay. Particulars: A549, 72 h. The format is functional, cell-based.
Assay [3] in a line: Antiinflammatory activity in C57BL/6 mouse DC assessed as inhibition of LPS-induced IL1-beta production at 1 ug/ml after 24 hrs by ELISA. The format is functional. In short, it runs like this: as §1
Assay [4] in a line: Antiinflammatory activity in C57BL/6 mouse DC assessed as inhibition of LPS-induced IL-6 production at 1 ug/ml after 24 hrs by ELISA. The format is functional. Summed up:
as §1

Assay [5] can be described thus: Antiinflammatory activity in C57BL/6 mouse DC assessed as inhibition of LPS-induced IL1-beta production at 0.1 ug/ml after 24 hrs by ELISA. The format is functional. Summed up:
as §1

A further assay deals with KB. Put plainly: Cytotoxicity against human KB cells after 72 hrs by MTT assay. The assay is classed as functional, cell-based.
[6] abbreviates: Mus musculus, NIH3T3, 72 h, read-out: IC50.
[7] abbreviates: Homo sapiens, ECV-304, 72 h, read-out: IC50.

The text below walks through data of ChEMBL document CHEMBL1153592, “1,8-Naphthyridine-3-carboxamide derivatives with anticancer and anti-inflammatory activity” (Eur J Med Chem, 2009).

Molecules are shown by their SMILES.

Turning to `COc1cccc2c1C(=O)c1c(O)c3c(c(O)c1C2=O)C[C@@](O)(C(=O)CO)C[C@@H]3O[C@H]1C[C@H](N)[C@H](O)[C@H](C)O1` [DOXORUBICIN], the concentration for half-maximal inhibition (IC50) in [1] (setting [6]) stood at 0.39 µM; in the assay with MIA PaCa-2 it was 0.15 µM; in the assay with DU-145 it was 0.1 µM; in the assay on PA-1 it was 0.63 µM; in the assay on HBL-100, 0.24 µM; in the assay on SW-620 it was 0.08 µM. Besides, in the assay on ECV-304 (ecv-304), the IC50 entry is “Not Active”.

Turning to `C#CCn1cc(C(=O)NC(CC(=O)Nc2ccccc2)c2ccccc2)c(=O)c2ccc(Cl)nc21` (centres undefined), the IC50 in the assay on K562 was 7.7 µM; in the assay with A549, over 10 µM; in assay [1] (setting [6]), 4.4 µM; in the assay on MIA PaCa-2 it was 3 µM; with DU-145 it was over 10 µM; with PA-1, 0.54 µM. Further, the IC50 in the assay with HBL-100 was 4 µM; in the assay on SW-620 it was 2.9 µM; in the assay on ECV-304 (setting [7]), 4 µM; in the assay with KB, over 10 µM. In addition, the “inhibition (INH)” value in [2] was 69.5%; in assay [3], 99.4%; in assay [4] it was 75.4%; in [5] it was 28.3%.

Consider `C#CCn1cc(C(=O)NC(C(=O)Nc2ccccc2)c2ccccc2)c(=O)c2cccnc21` (centres undefined), for which the IC50 was over 10 µM with K562; over 10 µM with A549; “Not Active” in assay [1] (nih3t3); over 10 µM in the assay with MIA PaCa-2; 8.8 µM in the assay on DU-145; 8.9 µM in the assay with PA-1. Moreover, the IC50 is over 10 µM in the assay with HBL-100, over 10 µM in the assay with SW-620, over 10 µM with ECV-304 (setting [7]) and 3 µM in the assay on KB. The “inhibition (INH)” value was determined as 79.3% in assay [2], 64.6% in [3], 79.3% in assay [4] and 39.9% in assay [5].

Take `C#CCn1cc(C(=O)NC(CC(=O)Nc2ccccn2)c2ccccc2)c(=O)c2cc(F)c(Cl)nc21` (centres undefined): the IC50 was over 10 µM in the assay with K562; over 10 µM in the assay with A549; 4.2 µM in assay [1] (setting [6]); over 10 µM in the assay with MIA PaCa-2; 2.1 µM in the assay with DU-145; over 10 µM in the assay with PA-1. Moreover, the IC50 in the assay on HBL-100 was over 10 µM; in the assay on SW-620, 2.3 µM; in the assay with ECV-304 (setting [7]) it was over 10 µM; with KB it was 2.3 µM. In addition, the “inhibition (INH)” value in assay [2] turned out to be 75.5%; in [3], 109.6%; in [4], 99.1%; in [5] it was 83.4%.

For the compound `C#CCn1cc(C(=O)NC(C(=O)Nc2ccccc2)c2ccccc2)c(=O)c2cc(F)c(Cl)nc21` (centres undefined), the IC50 was 5 µM in the assay on K562; over 10 µM in the assay on A549; “Not Active” in [1] (nih3t3); over 10 µM in the assay on MIA PaCa-2; 0.6 µM with DU-145; 0.5 µM with PA-1. The IC50 in the assay with HBL-100 is over 10 µM; in the assay on SW-620, 1.4 µM; with ECV-304 (setting [7]) it was 9.1 µM; in the assay with KB, 1.1 µM. Moreover, the “inhibition (INH)” value in [2] is 84.4%; in assay [3] it was 97%; in assay [4] it was 99.9%; in [5], 44.3%.

`C#CCn1cc(C(=O)NC(C(=O)NC2CCCC2)c2ccccc2)c(=O)c2cccnc21` (centres undefined): the IC50 in the assay with K562 was over 10 µM; in the assay on A549, over 10 µM; in assay [1] (nih3t3) it was “Not Active”; in the assay with MIA PaCa-2 it was over 10 µM; in the assay with DU-145, over 10 µM; in the assay on PA-1, over 10 µM. In addition, the IC50 is over 10 µM in the assay on HBL-100, over 10 µM in the assay with SW-620, over 10 µM with ECV-304 (setting [7]) and 4.5 µM in the assay with KB.

Consider `C#CCn1cc(C(=O)NC(C(=O)NC2CCCCC2)c2ccccc2)c(=O)c2cc(F)c(Cl)nc21` (centres undefined), for which the IC50 with K562 was over 10 µM; in the assay with A549, over 10 µM; in assay [1] (setting [6]) it was 7.4 µM; in the assay on MIA PaCa-2, over 10 µM; in the assay with DU-145, over 10 µM; in the assay on PA-1 it was 1.8 µM. For the same compound, the IC50 with HBL-100, in the assay on SW-620, in the assay on ECV-304 (setting [7]) and with KB was over 10 µM in each case.

In the case of `C#CCn1cc(C(=O)NC(CC(=O)Nc2ccccn2)c2ccccc2)c(=O)c2ccc(Cl)nc21` (centres undefined), the IC50 in the assay with K562 was 5.9 µM; in the assay with A549 it was over 10 µM; in [1] (nih3t3), “Not Active”; in the assay on MIA PaCa-2 it was over 10 µM; in the assay with DU-145 it was 4.9 µM; with PA-1 it was 1.7 µM. Also, the IC50 in the assay on HBL-100 was over 10 µM; in the assay on SW-620 it was 2.9 µM; with ECV-304 (setting [7]) it was over 10 µM; in the assay with KB, 5.2 µM. The “inhibition (INH)” value turned out to be 78.2% in [2], 82% in [3], 82.9% in [4] and 57.3% in assay [5].

In the case of `C#CCn1cc(C(=O)NC(C(=O)Nc2ccccc2)c2ccccc2)c(=O)c2ccc(Cl)nc21` (centres undefined), the IC50 in the assay on K562 is 3.3 µM; in the assay with A549, over 10 µM; in assay [1] (nih3t3), “Not Active”; in the assay on MIA PaCa-2, 9.7 µM; with DU-145, 1.7 µM; in the assay on PA-1 it was over 10 µM. Also, the IC50 in the assay with HBL-100 was 7.8 µM; with SW-620 it was 2.2 µM; in the assay on ECV-304 (setting [7]) it was over 10 µM; with KB, 2.1 µM. For the same compound, the “inhibition (INH)” value amounted to 76.5% in assay [2], 86.3% in assay [3], 91.7% in assay [4] and 82% in [5].

On to `C#CCn1cc(C(=O)NC(CC(=O)NC2CCCC2)c2ccccc2)c(=O)c2cc(F)c(Cl)nc21` (centres undefined), for which the IC50 is 7.3 µM with K562; 6.1 µM in the assay with A549; 2.4 µM in assay [1] (setting [6]); 4.4 µM in the assay with MIA PaCa-2; over 10 µM in the assay with DU-145; 0.68 µM in the assay with PA-1. The IC50 was found to be 2 µM with HBL-100, 2.1 µM in the assay on SW-620, 5.1 µM with ECV-304 (setting [7]) and 4.9 µM with KB. Besides, the “inhibition (INH)” value in assay [2] came to 80.1%; in assay [3], 102%; in [4] it was 100%; in assay [5], 83.4%.

As to `C#CCn1cc(C(=O)NC(C(=O)NC2CCCC2)c2ccccc2)c(=O)c2cc(F)c(Cl)nc21` (centres undefined), the IC50 in the assay on K562 was 5.9 µM; in the assay with A549, over 10 µM; in assay [1] (setting [6]), 0.4 µM; in the assay on MIA PaCa-2 it was 1.7 µM; with DU-145 it was 3.2 µM; with PA-1 it was 1.8 µM. The IC50 turned out to be 5.1 µM in the assay on HBL-100, 3.4 µM in the assay on SW-620, 3.2 µM with ECV-304 (setting [7]) and 3.5 µM with KB.

With `C#CCn1cc(C(=O)NC(CC(=O)NC2CCCC2)c2ccccc2)c(=O)c2ccc(Cl)nc21` (centres undefined), the IC50 in the assay on K562 was 6.8 µM; in the assay on A549, 9.5 µM; in [1] (setting [6]), 4.4 µM; with MIA PaCa-2 it was 2.4 µM; with DU-145, over 10 µM; with PA-1, 1.1 µM. Besides, the IC50 was 3.2 µM in the assay with HBL-100, 2.7 µM in the assay on SW-620, 7.8 µM in the assay with ECV-304 (setting [7]) and over 10 µM in the assay on KB. In addition, the “inhibition (INH)” value in [2] was determined as 79.8%; in assay [3], 18.1%; in assay [4] it was 81.7%; in [5], 82%.

Take `C#CCn1cc(C(=O)NC(CC(=O)NC2CCCCC2)c2ccccc2)c(=O)c2cc(F)c(Cl)nc21` (centres undefined): the IC50 was 6.2 µM with K562; over 10 µM with A549; “Not Active” in [1] (nih3t3); 4.9 µM in the assay on MIA PaCa-2; 8.03 µM with DU-145; 2.3 µM with PA-1. Moreover, the IC50 was over 10 µM with HBL-100, over 10 µM in the assay with SW-620, 9.8 µM in the assay on ECV-304 (setting [7]) and over 10 µM in the assay with KB.
